Measurements: ChEMBL document CHEMBL1777749, “4-Aminothiazolyl analogs of GE2270 A: design, synthesis and evaluation of imidazole analogs” (2011)
≈ marks a conversion by molar mass, not a printed value.

Tests used:
Assay type in all cases: functional
Staphylococcus aureus = assay: Antimicrobial activity against methicillin-resistant Staphylococcus aureus clinical isolate obtained from pharyngeal smear by CLSI method
How it was run: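 MIC by dilution susceptibility testing per CLSI M07-A8, for bacteria that grow aerobically. Strain: MRSA clinical isolate AKH Vienna A4.018, from a pharyngeal smear. Tested compounds were >95% pure by LCUV, LCMS and ¹H NMR.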

Escherichia coli = assay: Inhibition of protein synthesis in Escherichia coli S30 extract at 2 uM by luciferase assay relative to control
Enterococcus faecium = assay: Antimicrobial activity against Enterococcus faecium 7130724 by CLSI method
Enterococcus faecalis = assay: Antimicrobial activity against Enterococcus faecalis ATCC 29212 by CLSI method
Streptococcus pyogenes = assay: Antimicrobial activity against Streptococcus pyogenes ATCC BAA-595 by CLSI method

SMILES | MIC (Staphylococcus aureus) [µg/mL] | inhibition at 2 µM (Escherichia coli) [%] | MIC (Enterococcus faecium) [µg/mL] | MIC (Enterococcus faecalis) [µg/mL] | MIC (Streptococcus pyogenes) [µg/mL]
CNC(=O)C[C@@H]1NC(=O)c2csc(n2)-c2ccc(-c3nc(-n4cnc(C(=O)NCC(=O)O)c4)cs3)nc2-c2csc(n2)-c2csc(n2)[C@H]([C@@H](O)c2ccccc2)NC(=O)CNC(=O)c2nc(sc2COC)[C@H](C(C)C)NC(=O)c2nc1sc2C | 4 (≈ 3.2 µM) | 64 | 32 (≈ 25.6 µM) | 8 (≈ 6.41 µM) | > 32
CNC(=O)C[C@@H]1NC(=O)c2csc(n2)-c2ccc(-c3nc(-n4cnc(C(=O)O)c4)cs3)nc2-c2csc(n2)-c2csc(n2)[C@H]([C@@H](O)c2ccccc2)NC(=O)CNC(=O)c2nc(sc2COC)[C@H](C(C)C)NC(=O)c2nc1sc2C | 4 (≈ 3.36 µM) | 0 | > 32 | 4 (≈ 3.36 µM) | > 32
CNC(=O)C[C@@H]1NC(=O)c2csc(n2)-c2ccc(-c3nc(C4=N[C@H](C(=O)N5CCC[C@H]5C(N)=O)CO4)cs3)nc2-c2csc(n2)-c2csc(n2)[C@H]([C@@H](O)c2ccccc2)NC(=O)CNC(=O)c2nc(sc2COC)[C@H](C(C)C)NC(=O)c2nc1sc2C | 0.25 (≈ 0.194 µM) | 61 | 0.25 (≈ 0.194 µM) | 0.5 (≈ 0.387 µM) | 1 (≈ 0.775 µM)
CNC(=O)C[C@@H]1NC(=O)c2csc(n2)-c2ccc(-c3nc(-n4cnc(C(=O)N5CCC[C@H]5C(=O)O)c4)cs3)nc2-c2csc(n2)-c2csc(n2)[C@H]([C@@H](O)c2ccccc2)NC(=O)CNC(=O)c2nc(sc2COC)[C@H](C(C)C)NC(=O)c2nc1sc2C | 8 (≈ 6.21 µM) | 53 | > 32 | 8 (≈ 6.21 µM) | > 32
